Data taken from ChEMBL document CHEMBL4304743, “Discovery of ( E)- N1-(3-Fluorophenyl)- N3-(3-(2-(pyridin-2-yl)vinyl)-1 H-indazol-6-yl)malonamide (CHMFL-KIT-033) as a Novel c-KIT T670I Mutant Selective Kinase Inhibitor for Gastrointestinal Stromal Tumors (GISTs)” (J Med Chem, 2019).
pEC50, pIC50: −log10 of the molar value. The source made the active and inactive calls. The calls are words filed in the database; no cut-off is given here.

Assays:
[1] = molecular target: T1, Mast/stem cell growth factor receptor Kit (Homo sapiens, UniProt P10721); assay: Inhibition of wild type TEL fused c-KIT (unknown origin) transfected in mouse BAF3 cells assessed as growth inhibition after 72 hrs by CCK8 assay; format: cell-based; details: baf3, 72 h
T1 sequence (P10721 whole entry, the tested form may be a part): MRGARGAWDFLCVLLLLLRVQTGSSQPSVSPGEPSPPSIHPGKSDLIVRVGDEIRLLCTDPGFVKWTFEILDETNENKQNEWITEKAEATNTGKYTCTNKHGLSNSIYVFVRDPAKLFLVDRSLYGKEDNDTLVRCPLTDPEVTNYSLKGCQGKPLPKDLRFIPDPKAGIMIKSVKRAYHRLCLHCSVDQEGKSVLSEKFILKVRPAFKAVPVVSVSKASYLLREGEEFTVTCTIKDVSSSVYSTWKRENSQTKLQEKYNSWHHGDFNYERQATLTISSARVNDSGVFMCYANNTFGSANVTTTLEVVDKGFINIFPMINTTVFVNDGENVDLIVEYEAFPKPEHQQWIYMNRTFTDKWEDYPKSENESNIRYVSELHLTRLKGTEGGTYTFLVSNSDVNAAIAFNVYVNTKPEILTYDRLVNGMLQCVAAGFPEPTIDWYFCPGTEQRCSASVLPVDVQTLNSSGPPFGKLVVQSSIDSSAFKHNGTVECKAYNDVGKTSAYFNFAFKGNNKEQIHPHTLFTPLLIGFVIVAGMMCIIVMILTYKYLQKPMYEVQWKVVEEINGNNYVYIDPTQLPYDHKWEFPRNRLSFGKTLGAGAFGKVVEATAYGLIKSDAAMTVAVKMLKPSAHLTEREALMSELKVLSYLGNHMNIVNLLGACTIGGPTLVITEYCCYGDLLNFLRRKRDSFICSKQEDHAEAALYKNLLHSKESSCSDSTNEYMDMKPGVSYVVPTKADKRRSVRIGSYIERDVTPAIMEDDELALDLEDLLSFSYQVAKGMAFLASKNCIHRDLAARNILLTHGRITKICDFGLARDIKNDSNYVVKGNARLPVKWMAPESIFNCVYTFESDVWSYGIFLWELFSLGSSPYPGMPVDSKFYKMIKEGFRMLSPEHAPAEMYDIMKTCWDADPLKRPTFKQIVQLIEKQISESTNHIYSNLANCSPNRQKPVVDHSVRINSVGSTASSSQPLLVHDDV
How it was run: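 IL-3 independent BaF3 cells stably expressing tel-c-KIT wt or tel-c-KIT T670I, grown in RPMI 1640 with 10% FBS, 2% L-glutamine, 37 °C, 5% CO2. Suspension cells at 1.5 to 5 × 10^4 cells/mL mixed with serial compound dilutions and incubated 72 h. Viability read by CCK-8 absorbance at 450 nm, normalized to DMSO; GI50 from curve fit. Selectivity is wt GI50 over T670I GI50.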

[2] = test system: Mast/stem cell growth factor receptor Kit (Homo sapiens), P10721 [V559D,V654A]; assay: Inhibition of TEL fused c-KIT V654A/V559D double mutant (unknown origin) transfected in mouse BAF3 cells assessed as growth inhibition after 72 hrs by CCK8 assay; format: cell-based
Mast/stem cell growth factor receptor Kit (Homo sapiens), P10721 [V559D,V654A], sequence (P10721 whole entry V559D/V654A, the tested form may be a part): as the sequence (P10721 whole entry, the tested form may be a part) above, with V559D, V654A counted along it
How it was run: (§1)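 Tel-c-KIT-transformed BaF3 lines (IL-3 independent) kept in RPMI 1640 with 10% FBS, 2% L-glutamine and pen/strep. Cells at 1.5 to 5 × 10^4 cells/mL mixed with graded compound and incubated 72 h at 37 °C, 5% CO2. Viability by CCK-8 absorbance at 450 nm, normalized to DMSO. GI50 from dose–response fit.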

[3] = test system: Mast/stem cell growth factor receptor Kit (Homo sapiens), P10721 [D816H]; assay: Inhibition of TEL fused c-KIT D816H mutant (unknown origin) transfected in mouse BAF3 cells assessed as growth inhibition after 72 hrs by CCK8 assay; format: cell-based; how it was run: as §1
Mast/stem cell growth factor receptor Kit (Homo sapiens), P10721 [D816H], sequence (P10721 whole entry D816H, the tested form may be a part): as the sequence (P10721 whole entry, the tested form may be a part) above, with D816H counted along it

[4] = test system: Mast/stem cell growth factor receptor Kit (Homo sapiens), P10721 [A829P]; assay: Inhibition of TEL fused c-KIT A829P mutant (unknown origin) transfected in mouse BAF3 cells assessed as growth inhibition after 72 hrs by CCK8 assay; format: cell-based; how it was run: as §1
Mast/stem cell growth factor receptor Kit (Homo sapiens), P10721 [A829P], sequence (P10721 whole entry A829P, the tested form may be a part): as the sequence (P10721 whole entry, the tested form may be a part) above, with A829P counted along it

[5] = molecular target: T1, Mast/stem cell growth factor receptor Kit; assay: Inhibition of TEL fused wild type c-KIT (unknown origin) transfected in mouse BaF3 cells assessed as reduction in phosphorylation at Y719 residue after 2 hrs by Western blot analysis; format: cell-based
[6] = molecular target: Casein kinase I isoform alpha (Homo sapiens, UniProt P48729); assay: Binding affinity to wild-type human partial length CSNK1A1 (M1 to L301 residues) expressed in mammalian expression system assessed as enzyme remaining activity at 1 uM by Kinomescan assay relative to control
Casein kinase I isoform alpha, sequence (P48729 2-337 limits assumed): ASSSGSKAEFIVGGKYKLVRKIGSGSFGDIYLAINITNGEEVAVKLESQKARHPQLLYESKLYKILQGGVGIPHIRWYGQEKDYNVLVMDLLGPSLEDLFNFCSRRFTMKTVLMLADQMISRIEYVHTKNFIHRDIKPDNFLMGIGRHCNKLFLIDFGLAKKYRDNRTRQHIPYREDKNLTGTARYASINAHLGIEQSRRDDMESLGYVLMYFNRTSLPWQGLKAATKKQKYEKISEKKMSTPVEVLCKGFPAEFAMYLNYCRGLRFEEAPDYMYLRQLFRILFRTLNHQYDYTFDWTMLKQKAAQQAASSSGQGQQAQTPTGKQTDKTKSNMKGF
How it was run: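 KINOMEscan competition binding panel of 468 kinases and mutants, compound at 1 μM; binding reported as percent of control.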

[7] = molecular target: Serine/threonine-protein kinase pim-3 (Homo sapiens, UniProt Q86V86); assay: Inhibition of wild-type human partial length PIM3 (G16 to A317 residues) expressed in bacterial expression system after 1 hr by Z-LYTE assay
[8] = test system: Mast/stem cell growth factor receptor Kit (Homo sapiens), P10721 [UNDEFINED MUTATION]; assay: Inhibition of c-KIT 560 to 578 deletion/T670I double mutant in human GIST5R cells assessed as reduction in c-KIT autophosphorylation at Y703 residue at 0.1 uM to 3 uM after 1 hr by Western blot analysis; format: cell-based
Mast/stem cell growth factor receptor Kit (Homo sapiens), P10721 [UNDEFINED MUTATION], sequence (P10721 whole entry, looked up, stated change not applied): as the sequence (P10721 whole entry, the tested form may be a part) above
How it was run: (§2)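 Serial compound dilutions applied for 1 h to GIST-T1, GIST-T1-T670I (CRISPR/Cas9 T670I knock-in, clone confirmed by Sanger sequencing) or GIST-5R cells in DMEM with 10% FBS. Cells then lysed and phospho-proteins detected by standard Western blotting.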

[9] = test system: Mast/stem cell growth factor receptor Kit (Homo sapiens), P10721 [UNDEFINED MUTATION]; assay: Inhibition of c-KIT 560 to 578 deletion mutant in human GISTT1 cells assessed as reduction in ERK phosphorylation at T202/Y204 residue at 0.1 uM to 3 uM after 1 hr by Western blot analysis; format: cell-based; how it was run: as §2
[10] = test system: Mast/stem cell growth factor receptor Kit (Homo sapiens), P10721 [UNDEFINED MUTATION]; assay: Inhibition of c-KIT 560 to 578 deletion/T670I double mutant in human GIST5R cells assessed as reduction in S6 phosphorylation at S235/S236 residue at 0.1 uM to 3 uM after 1 hr by Western blot analysis; format: cell-based; how it was run: as §2
Homo sapiens = species: Homo sapiens; assay: Induction of apoptosis in human GIST5R cells harboring c-KIT 560 to 578 deletion/T670I double mutant assessed as increase in cleaved caspase level after 24 hrs by Western blot analysis; format: functional, cell-based
GISTT1 = assay: Induction of cell cycle arrest in human GISTT1 cells harboring 560 to 578 deletion/T670I double mutant after 24 hrs; format: functional, cell-based
[11] = Tmax in Sprague-Dawley rat at 1 mg/kg, iv measured after 2 to 720 mins by LC-tandem mass spectrometry analysis; format: ADME, organism-based; details: in vivo
How it was run: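 Male Sprague–Dawley rats (190-210 g), fasted 12 h, given 1 mg/kg i.v. or 10 mg/kg p.o. in DMSO/5% glucose water (1:9). Blood sampled at 2–720 min (i.v.) or 5–720 min (p.o.). Plasma proteins precipitated with methanol using caffeine internal standard, then LC-MS/MS. Noncompartmental analysis; F = AUC0-∞ ratio corrected for dose; triplicate ±SD.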

[12] = Apparent clearance in Sprague-Dawley rat at 1 mg/kg, iv measured after 2 to 720 mins by LC-tandem mass spectrometry analysis; format: ADME, organism-based; details: in vivo, read-out: CL(app) (converted)
How it was run: (§3)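 Male Sprague-Dawley rats (190-210 g), fasted 12 h, randomized into two groups: 1 mg/kg i.v. or 10 mg/kg p.o., both formulated in 10% DMSO/90% of 5% glucose water. Blood sampled at 2-720 min (i.v.) or 5-720 min (p.o.). Plasma protein-precipitated with methanol, caffeine internal standard, LC-MS/MS. Noncompartmental analysis; triplicate, ±SD.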

[13] = Cmax in Sprague-Dawley rat at 10 mg/kg, po measured after 5 to 720 mins by LC-tandem mass spectrometry analysis; format: ADME, organism-based; design: dose 10 mg/kg, route oral; details: in vivo; how it was run: as §3
[14] = Apparent volume of distribution in mouse at 1 mg/kg, iv measured after 2 to 720 mins by LC-tandem mass spectrometry analysis; format: ADME, organism-based; details: in vivo, read-out: Vz
How it was run: (§4)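 Mice dosed 1 mg/kg i.v. or 10 mg/kg p.o.; plasma drug levels by LC-MS/MS, parameters by noncompartmental analysis; values not from triplicate testing.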

[15] = AUC (0 to t) in mouse at 10 mg/kg, po measured after 5 to 720 mins by LC-tandem mass spectrometry analysis; format: ADME, organism-based; details: in vivo; how it was run: as §4
[16] = Tmax in mouse at 10 mg/kg, po measured after 5 to 720 mins by LC-tandem mass spectrometry analysis; format: ADME, organism-based; details: in vivo
[17] = Half-life in mouse at 10 mg/kg, po measured after 5 to 720 mins by LC-tandem mass spectrometry analysis; format: ADME, organism-based; details: in vivo; how it was run: as §4
[18] = Apparent volume of distribution in mouse at 10 mg/kg, po measured after 5 to 720 mins by LC-tandem mass spectrometry analysis; format: ADME, organism-based; details: in vivo; how it was run: as §4
Mus musculus = assay: Inhibition of AKT phosphorylation at […] residue in tumor of human GIST5R cells xenografted in nude mouse at 100 mg/kg, po administered as single dose and measured at 2 hrs; format: functional, organism-based
How it was run: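 Female nu/nu mice bearing subcutaneous GIST-5R tumors (cells in Matrigel, right flank) given one oral dose of 100 mg/kg in 0.5% methylcellulose/0.4% Tween80. Tumors collected over a 2 h time course. p-c-KIT, p-ERK and p-AKT measured alongside plasma drug levels.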

With `O=C(CC(=O)Nc1ccc2c(/C=C/c3ccccn3)n[nH]c2c1)Nc1cccc(F)c1` the GI50 [1] was 1150 nM, the GI50 [2] was 265 nM and the GI50 [3] was 6.84 µM. The GI50 [4] was 6 µM, the pEC50 [5] was less than 6.00 and the Activity [6] was 0.2%. For the same compound, the pIC50 [7] was less than 5.00, the inhibition [8] was “Active” and the inhibition [9] was “Active”. For the same compound, the inhibition [10] was “Active”, the Activity (Homo sapiens) was “Dose-dependent effect” and the Activity (GISTT1) was “Dose-dependent effect”. The Tmax [11] was 1.02 min, the clearance [12] was 55 mL/min/kg and the Cmax [13] was 97.1 ng/mL. For the same compound, the Vd [14] was 5.7 L/kg, the AUC(0-t) [15] was 1470 ng·h/mL and the Tmax [16] was 30 min. For the same compound, the half-life [17] was 96 min, the Vz [18] was 19 L/kg and the inhibition (Mus musculus) was “Active”.
